Here are results for nine compounds from publication PMC3065953 (Inorganic chemistry, 2011).

Read-outs that look alike come from different tables or passages of the source.

A short description of data set [1]: Cyclic voltammetry in DMF. The format is physicochemical. Particulars: for Ep, V vs. Ag/AgCl (peak reduction potential): DMF, 0.1 M (n-Bu4N)PF6, scan rate 100 mV/s; for reduction peak potential: vs. Ag/AgCl, in DMF.
The conditions of data set [2]: cited from earlier work; for peak potential: in water / aqueous media; for Ep, V vs. Ag/AgCl (peak reduction potential): value in parentheses, aqueous solution.
The nature of data set [3]: Cyclic voltammetry in aqueous solution. Format: physicochemical. The note with it: value in parentheses, this work (Figure S3).
Data set [4] deals with human lung carcinoma (A549) cells. In words: MTT cytotoxicity assay in A549 cells. Format: cell-based. The note with it: 72-h exposure, mean ± SD of at least three experiments. The method, boiled down: (§1)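 Cells kept in DMEM/10% FBS/1% penicillin-streptomycin at 37 °C, 5% CO2. Seeded 1500 (A549) or 2500 (MRC-5) cells/well, 24 h, then 72 h in fresh medium with graded Pt concentrations. Pt(IV) complexes diluted from 10–20 mM DMSO stocks, reference Pt(II) drug from 2 mM PBS stock. MTT 0.8 mg/mL, 4 h; formazan dissolved in DMSO/10% pH 10.5 glycine buffer; A570. Viability normalized to Pt-free wells; IC50 extrapolated from curves. ≥3 independent experiments in triplicate.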
(In general: Tetrazolium assays rely on reduction of a dye to a coloured formazan, in cell work by metabolically active cells.)

Data set [5] has as its system human normal lung fibroblasts (MRC-5) cells. Kind of data set: MTT cytotoxicity assay in MRC-5 cells. The format is cell-based. Particulars: for cytotoxicity relative to cisplatin / IC50: MRC-5 cells; for IC50: MTT assay, 72-h exposure, mean ± SD of at least three experiments; for factor less cytotoxic in the healthy cells compared to the cancerous cells: MRC-5 vs. A549 IC50. In short, it runs like this: as §1

For `CC(=O)[O][Pt]([NH2])([NH2])([Cl])([Cl])[O]C(C)=O` [Compound 1, c,c,t-[Pt(NH3)2Cl2(O2CCH3)2], reference compound], in data set [1], the “Ep, V vs. Ag/AgCl (peak reduction potential)” value was −0.72 V and the reduction peak potential is recorded as −722 mV. Further, in data set [2], the peak potential is −635 mV and the “Ep, V vs. Ag/AgCl (peak reduction potential)” value is listed as −0.64 V.
Regarding `[NH2][Pt]([NH2])([Cl])([Cl])([O]C(=O)C(F)(F)F)[O]C(=O)C(F)(F)F` [Compound 2, c,c,t-[Pt(NH3)2Cl2(O2CCF3)2]], in data set [1], the “Ep, V vs. Ag/AgCl (peak reduction potential)” value is −0.35 V and the reduction peak potential was −345 mV. In data set [3], the “Ep, V vs. Ag/AgCl (peak reduction potential)” value amounted to 0.01 V.
In the case of `[NH2][Pt]([NH2])([Cl])([Cl])([Cl])[Cl]` [Compound 3, cis-[Pt(NH3)2Cl4], reference compound], in data set [1], the “Ep, V vs. Ag/AgCl (peak reduction potential)” value was −0.45 V and the reduction peak potential was −454 mV. Besides, in data set [2], the peak potential was −260 mV and the “Ep, V vs. Ag/AgCl (peak reduction potential)” value is reported as −0.26 V.
Regarding `CC(C)(C)NC(=O)[O][Pt]([NH2])([NH2])([Cl])([Cl])[O]C(=O)NC(C)(C)C` [Compound 4], half-maximal inhibition in data set [4] (IC50) was put at 1 ± 0.3 µM. For the same compound, in data set [5], the “cytotoxicity relative to cisplatin” value is on record as “more toxic”; the concentration for half-maximal inhibition (IC50) (as a rule, the concentration needed to halve the response being measured) was determined as 2.8 ± 0.8 µM; the “factor less cytotoxic in the healthy cells compared to the cancerous cells” value is listed as roughly 2. Also, in data set [1], the “Ep, V vs. Ag/AgCl (peak reduction potential)” value is reported as −0.85 V.
The compound `[NH2][Pt]([NH2])([Cl])([Cl])([O]C(=O)NC1CCCC1)[O]C(=O)NC1CCCC1` [Compound 5] had a half-inhibitory concentration (IC50) in data set [4] of 0.6 ± 0.3 µM. In addition, in data set [5], the “cytotoxicity relative to cisplatin” value is reported as “more toxic”, the IC50 turned out to be 2.3 ± 0.7 µM and the “factor less cytotoxic in the healthy cells compared to the cancerous cells” value is reported as roughly 2. Further, the “Ep, V vs. Ag/AgCl (peak reduction potential)” value in data set [1] was −0.85 V.
Regarding `COc1ccc(NC(=O)[O][Pt]([NH2])([NH2])([Cl])([Cl])[O]C(=O)Nc2ccc(OC)cc2)cc1` [Compound 9], the IC50 was 5.3 ± 2.5 µM in data set [4] and 9.3 ± 3.2 µM in data set [5]. For the same compound, the “Ep, V vs. Ag/AgCl (peak reduction potential)” value in data set [1] is reported as −0.72 V.
`[NH2][Pt]([NH2])([Cl])([Cl])([O]C(=O)Nc1cccc2ccccc12)[O]C(=O)Nc1cccc2ccccc12` [Compound 11]: the values for the half-maximal inhibitory concentration (IC50) in data set [4] and in data set [5] were 4.3 ± 1.5 µM and 4.8 ± 0.3 µM, respectively. Moreover, in data set [1], the “Ep, V vs. Ag/AgCl (peak reduction potential)” value is on record as −0.63 V. Also, in data set [1], the reduction peak potential is given as −625 mV.
As to `[NH2][Pt]([NH2])([OH])([OH])([Cl])[Cl]` [c,c,t-[Pt(NH3)2Cl2(OH)2]], the peak potential in data set [2] was −880 mV.
Take `N.N.[Cl][Pt][Cl]` [cisplatin, cis-diamminedichloroplatinum(II), reference compound]: the IC50 turned out to be 7 ± 2.6 µM in data set [4] and 4.3 ± 1.3 µM in data set [5].
